The IC50 is the point on the concentration scale where inhibition reaches its midpoint.

Our source for the IC50 and phage lysis inhibition values is PubChem BioAssay AID504538 (Southern Research Specialized Biocontainment Screening …, 2011).

Calls of active or inactive are those of the source. How the calls were made is not given here.

For one experiment, the system named is E. coli EV36 T7 phage lysis, OD600 3 h. In words: T7 lysis protection in EV36 bacteria – E. coli EV36, T7 phage, set 2, counter-screen for bacterial capsule biogenesis inhibitors, dose response (AID 504538).
Conditions: not given
Summed up:
(§1)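 buffer or medium = LB broth, overnight culture diluted 1:100 | test system = Escherichia coli EV36, K1 and K-12 hybrid strain | detection = OD600 absorbance at 3 h post-infection | compound dosing = 0.39–100 µM final, 1% DMSO | schedule = 1.5 h at 37 °C, then 3 h phage | repeats = quadruplicate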
For the compound `NC(N)=N/N=C/c1ccc(OCc2ccccc2)cc1`, the IC50 is 45 µM (inactive).
As for `COc1cc(/C=N/N=C(N)N)ccc1OCc1ccccc1Cl`, the IC50 is 44 µM (inactive).

Tested on in a further experiment: not listed separately
The experiment is described as above. To be noted: E. coli EV36 T7 phage lysis, OD600 3 h; at 100 µM (top of the series). Summed up: as §1
As for `O=C1c2c(O)ccc(O)c2C(=O)c2c(NCCNCCO)ccc(NCCNCCO)c21`, the phage lysis inhibition was 140% (inactive).
Same read-out and setting: to `O=C(Nc1cccc(C2=NCCN2)c1)Nc1cccc(C2=NCCN2)c1` belongs 88.6% (inactive); to `N=C(N)SCCc1cccc(CCSC(=N)N)c1`, 99.9% (inactive); to `CCN(CC)c1ccc2c(-c3ccc(S(=O)(=O)O)cc3S(=O)(=O)O)c3ccc(=[N+](CC)CC)cc-3oc2c1`, 110% (inactive).
Take `COc1ccc(-c2cc(C(=O)O)c3ccccc3n2)cc1`: the phage lysis inhibition is 102% (inactive).
As to `Cc1cccc(-c2cc(C(=O)O)c3ccccc3n2)c1`, the phage lysis inhibition was 102% (inactive).
